Measurements from paper PMC3623729 (Journal of medicinal chemistry, 2013).
“Also recorded” adds a separate entry of the source.

Columns and labels:
human RXRα = biological target: T1, human RXRα (Homo sapiens, UniProt P19793); assay: RXRE-luciferase reporter gene assay; assay type: cell-based; conditions: for Max IR: maximum induction ratio observed: compounds tested at variable concentrations
T1 sequence (P19793 1-462): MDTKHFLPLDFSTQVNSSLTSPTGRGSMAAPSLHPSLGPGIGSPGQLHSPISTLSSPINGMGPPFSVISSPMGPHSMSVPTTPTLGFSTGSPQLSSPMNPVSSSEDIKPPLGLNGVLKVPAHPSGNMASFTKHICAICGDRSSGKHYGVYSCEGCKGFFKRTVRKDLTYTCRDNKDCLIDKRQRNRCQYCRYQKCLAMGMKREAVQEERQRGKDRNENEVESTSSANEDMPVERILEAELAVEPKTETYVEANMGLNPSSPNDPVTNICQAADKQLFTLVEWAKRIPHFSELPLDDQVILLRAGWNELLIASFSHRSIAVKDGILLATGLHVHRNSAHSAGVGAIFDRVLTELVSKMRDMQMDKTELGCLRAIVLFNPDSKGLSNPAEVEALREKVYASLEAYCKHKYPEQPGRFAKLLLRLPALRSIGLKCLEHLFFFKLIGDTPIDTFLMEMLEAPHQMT

VDR [1] = biological target: T2, VDR (Homo sapiens, UniProt P11473); assay: Competitive binding against curcumin for VDR; conditions: equimolar concentration
T2 sequence (P11473 1-427): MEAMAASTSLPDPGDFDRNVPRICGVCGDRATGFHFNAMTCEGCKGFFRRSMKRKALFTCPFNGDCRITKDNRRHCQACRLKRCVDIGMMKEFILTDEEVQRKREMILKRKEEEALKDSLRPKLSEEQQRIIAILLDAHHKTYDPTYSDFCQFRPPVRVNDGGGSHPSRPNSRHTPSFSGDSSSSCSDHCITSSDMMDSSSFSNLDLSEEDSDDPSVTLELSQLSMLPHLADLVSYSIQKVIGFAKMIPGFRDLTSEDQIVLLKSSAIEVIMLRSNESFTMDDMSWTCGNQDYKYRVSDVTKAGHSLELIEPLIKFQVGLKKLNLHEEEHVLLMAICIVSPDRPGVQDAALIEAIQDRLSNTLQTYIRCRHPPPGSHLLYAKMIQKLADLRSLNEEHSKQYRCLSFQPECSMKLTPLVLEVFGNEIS

VDR [2] = biological target: T2, VDR; assay: VDR ultrafiltration affinity assay; assay type: binding
Procedure, shortened: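 Commercial VDR in storage buffer incubated with test ligand for 30 min at 37 °C, dark, shaking. Ultrafiltered at 12,000 × g, 4 °C, rinsed with ice-cold 50 mM ammonium acetate, 0.1 mM NaCl, pH 8.0. Bound ligand released in methanol with genistein internal standard, dried under N2, analysed by LC-ion trap TOF MS, both polarities, m/z 100–1500. Controls were boiled hVDR or no protein, with lithocholic acid and curcumin as positives.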

[3] = cited from earlier work
[4] = test system: MCF-7 breast cancer cells; conditions: cited from earlier work
COS-1 cells = assay: % Cell Survival; assay type: cell-based; conditions: concentration not given

Row | SMILES | RXR activity in words (active / inactive) (human RXRα) | Positive VDR signal (VDR [2]) | also measured
1 | NCCCn1c2c(c3ccc(N)cc3c1=O)C(=O)c1ccccc1-2 [Compound 3, 3-Amino-6-(3'-aminopropyl)-5H-indeno[1,2-c]isoquinoline-5,11-(6H)dione] | high activity | 1903415 | competition with curcumin for binding to VDR (VDR [1]): did not compete; metabolism of the ketone group [3]: metabolized to an alcohol, which renders the compound inactive; apoptosis in MCF-7 cells [4]: induce apoptosis in MCF-7 breast cancer cells in a dose-dependent manner
2 | CCOC(=O)CNc1ccc2c3c(n(CCCN)c(=O)c2c1)-c1ccccc1C3=O [Compound 62] | – | 152467 | –
3 | NCCCn1c2c(c3ccccc3c1=O)C(=O)c1ccccc1-2 [Compound 79] | high activity | 4013179 | EC50 (human RXRα): 10.2 µM; % Cell Survival (COS-1 cells; Table 3): 52.5%
4 | NCCCCn1c2c(c3ccccc3c1=O)C(=O)c1ccccc1-2 [Compound 80] | – | 3320824 | –
5 | NCCCCCn1c2c(c3ccccc3c1=O)C(=O)c1ccccc1-2 [Compound 81] | – | 7877048 | –
6 | NCCCCCCn1c2c(c3ccccc3c1=O)C(=O)c1ccccc1-2 [Compound 82] | – | 9397620 | –
7 | O=C1c2ccccc2-c2c1c1ccc([N+](=O)[O-])cc1c(=O)n2CCCCO [Compound 120, 6-(4-Hydroxybutyl)-3-nitro-5H-indeno[1,2-c]isoquinoline-5,11(6H)-dione] | inactive | – | –
8 | CN(C)CCCn1c2c(c3ccc(N)cc3c1=O)C(=O)c1ccccc1-2 [Compound 121, 3-Amino-6-(3-(dimethylamino)propyl)-5H-indeno[1,2-c]isoquinoline-5,11(6H)-dione] | high activity | 2011978 | –
9 | Cl.NCCCn1c2c(c3ccc(N)cc3c1=O)Cc1ccccc1-2 [Compound 124, 3-Amino-6-(3-aminopropyl)-6,11-dihydro-5H-indeno[1,2-c]isoquinolin-5-one] | good activity | 1422175 | –
10 | N#Cc1ccc2c3c(n(CCCn4ccnc4)c(=O)c2c1)-c1ccccc1C3=O [Compound 127] | inactive; also recorded: lack of activity | – | –
11 | N#Cc1ccc2c3c(n(CCCN4CCOCC4)c(=O)c2c1)-c1ccccc1C3=O [Compound 128] | inactive; also recorded: lack of activity | – | –
12 | COc1cc2c3c(n(CCCN)c(=O)c2cc1OC)-c1ccc(F)cc1C3=O [Compound 160] | – | – | Max IR: maximum induction ratio observed (human RXRα): NA (NA: Max IR not determined because IR < 2.)

Second part, led by results:

Row | RXR activity in words (active / inactive) (human RXRα) | Positive VDR signal (VDR [2]) | SMILES | also measured
13 | detrimental for activity | – | CNCCCn1c2c(c3ccc([N+](=O)[O-])cc3c1=O)C(=O)c1ccccc1-2 [Compound 125] | Max IR: maximum induction ratio observed (human RXRα): NA (NA: Max IR not determined because IR < 2.)
14 | high activity | 2155086 | CNCCCn1c2c(c3ccc(N)cc3c1=O)C(=O)c1ccccc1-2 [Compound 126] | –
15 | active | – | CN(C)CCCn1c2c(c3ccc(C#N)cc3c1=O)C(=O)c1ccccc1-2 [Compound 129] | –
16 | – | 4875144 | CC(=O)Nc1ccc2c3c(n(CCCN)c(=O)c2c1)-c1ccccc1C3=O [Compound 131] | –
17 | inactive | – | CC(=O)Nc1ccc2c3c(n(CCCO)c(=O)c2c1)-c1ccccc1C3=O [Compound 132] | Max IR: maximum induction ratio observed (human RXRα): NA (NA: Max IR not determined because IR < 2.); % Cell Survival (COS-1 cells; Table 7): 90.6%
18 | inactive | – | O=C1c2ccccc2-c2c1c1ccc([N+](=O)[O-])cc1c(=O)n2CCCCl [Compound 133] | –
19 | inactive | – | [N-]=[N+]=NCCCn1c2c(c3ccc([N+](=O)[O-])cc3c1=O)C(=O)c1ccccc1-2 [Compound 134] | –
20 | detrimental for activity | – | NCCCn1c2c(c3ccc([N+](=O)[O-])cc3c1=O)C(=O)c1ccccc1-2 [Compound 135] | Max IR: maximum induction ratio observed (human RXRα): NA (NA: Max IR not determined because IR < 2.)
21 | inactivated | – | CC(C)(C)OC(=O)NCCCn1c2c(c3ccc(N)cc3c1=O)C(=O)c1ccccc1-2 [Compound 141] | –
22 | detrimental for activity | – | CC(=O)NCCCn1c2c(c3ccc([N+](=O)[O-])cc3c1=O)C(=O)c1ccccc1-2 [Compound 143] | –
23 | significantly reduced the IR | – | CC(=O)NCCCn1c2c(c3ccc(N)cc3c1=O)C(=O)c1ccccc1-2 [Compound 144] | –
24 | inactive | – | O=C1c2ccccc2-c2c1c1ccc([N+](=O)[O-])cc1c(=O)n2CCCO [Compound 145] | –
25 | inactive | – | CN(C)c1ccc2c3c(n(CCCN)c(=O)c2c1)-c1ccccc1C3=O [Compound 149] | Max IR: maximum induction ratio observed (human RXRα): NA (NA: Max IR not determined because IR < 2.)
26 | inactive | – | O=C1c2ccccc2-c2c1c1ccccc1c(=O)n2CCCO [Compound 151] | Max IR: maximum induction ratio observed (human RXRα): NA (NA: Max IR not determined because IR < 2.)
